Laboratory results as given in ChEMBL document CHEMBL4819095, “Development of ciclesonide analogues that block SARS-CoV-2 RNA replication” (Bioorg Med Chem Lett, 2021).
Activity calls are given as the source filed them. The calls are words filed in the database; no cut-off is given here.

Key:
Vero C1008 [1] = experiment: Cytotoxicity against African green monkey Vero E6 cells expressing TMPRSS2 assessed as reduction in cell viability upto 40 uM incubated for 18 hrs by LDH assay; type: cell-based; details: chlorocebus sabaeus, vero c1008, 18 h
Summary of the method: (§1)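 Vero E6/TMPRSS2 cells exposed for 18 h to compounds at concentrations up to 40 µM. Cytotoxicity read as lactate dehydrogenase (LDH) release. Each independent experiment run in triplicate.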

SARS-CoV-2 [2] = experiment: Antiviral activity against SARS-CoV-2 JPN/TY/WK-251 infected in African Green monkey Vero E6 cells expressing TMPRSS2 assessed as reduction in viral plaques incubated for 18 hrs by plaque reduction assay; type: functional, organism-based; details: Severe acute respiratory syndrome coronavirus 2, dose 0.625-80 µM
SARS-CoV-2 [3] = experiment: Antiviral activity against SARS-CoV-2 JPN/TY/WK-251 infected in African green monkey Vero E6 cells expressing TMPRSS2 assessed as reduction in viral RNA replication by measuring replication copies assessed per well at 10 uM incubated for 18 hrs by qRT-PCR analysis; type: functional, Severe acute respiratory syndrome coronavirus 2
Vero C1008 [4] = experiment: Cytotoxicity against African green monkey Vero E6 cells expressing TMPRSS2 assessed as reduction in cell viability at 40 uM incubated for 18 hrs by LDH assay; type: cell-based; details: chlorocebus sabaeus, vero c1008, 18 h; summary of the method: as §1
Vero C1008 [5] = experiment: Cytotoxicity against African green monkey Vero E6 cells expressing TMPRSS2 assessed as reduction in cell viability at 20 uM incubated for 18 hrs by LDH assay; type: cell-based; details: chlorocebus sabaeus, vero c1008, 18 h; summary of the method: as §1
[6] = Severe acute respiratory syndrome coronavirus 2

Row | Structure (SMILES) | Activity (Vero C1008 [1]) | Activity (SARS-CoV-2 [2]) | Activity (SARS-CoV-2 [3]) | Activity (Vero C1008 [4]) | Activity (SARS-CoV-2 [3]; [6]) | Activity (Vero C1008 [5])
1 | C[C@]12C=CC(=O)C=C1CC[C@@H]1[C@@H]2[C@@H](O)C[C@@]2(C)[C@H]1C[C@H]1O[C@@H](C3CCCCC3)O[C@]12C(=O)CN=[N+]=[N-] | Non-Toxic | Dose-Dependent Effect | 2.1 10^5No_unit |  |  | 
2 | C[C@]12C=CC(=O)C=C1CC[C@@H]1[C@@H]2[C@@H](O)C[C@@]2(C)[C@H]1C[C@H]1O[C@@H](C3CCCCC3)O[C@]12C(=O)CBr |  |  |  | Toxic | Active | 
3 | C[C@]12C=CC(=O)C=C1CC[C@@H]1[C@@H]2[C@@H](O)C[C@@]2(C)[C@H]1C[C@H]1O[C@@H](C3CCCCC3)O[C@]12C(=O)CO [DESISOBUTYRYLCICLESONIDE] |  | Dose-Dependent Effect |  |  | Active | Toxic
4 | C[C@]12C=CC(=O)C=C1CC[C@@H]1[C@@H]2[C@@H](O)C[C@@]2(C)[C@H]1C[C@H]1O[C@@H](C3CCCCC3)O[C@]12C(=O)CI |  |  |  | Toxic |  | 
5 | CC(C)C(=O)OCC(=O)[C@@]12O[C@H](C3CCCCC3)O[C@@H]1C[C@H]1[C@@H]3CCC4=CC(=O)C=C[C@]4(C)[C@H]3[C@@H](O)C[C@@]12C [CICLESONIDE] | Non-Toxic | Dose-Dependent Effect | 5.2 10^5No_unit |  |  | 
6 | CC(C)C(=O)NCC(=O)[C@@]12O[C@H](C3CCCCC3)O[C@@H]1C[C@H]1[C@@H]3CCC4=CC(=O)C=C[C@]4(C)[C@H]3[C@@H](O)C[C@@]12C | Non-Toxic |  |  |  |  | 
7 | C[C@]12C=CC(=O)C=C1CC[C@@H]1[C@@H]2[C@@H](O)C[C@@]2(C)[C@H]1C[C@H]1O[C@@H](C3CCCCC3)O[C@]12C(=O)CN |  |  |  |  |  | Toxic
8 | C[C@]12C=CC(=O)C=C1CC[C@@H]1[C@@H]2[C@@H](O)C[C@@]2(C)[C@H]1C[C@H]1O[C@@H](C3CCCCC3)O[C@]12C(=O)COS(C)(=O)=O |  |  |  |  | Active | Toxic
9 | CN(C)CC(=O)[C@@]12O[C@H](C3CCCCC3)O[C@@H]1C[C@H]1[C@@H]3CCC4=CC(=O)C=C[C@]4(C)[C@H]3[C@@H](O)C[C@@]12C |  |  |  | Toxic |  | 
10 | C[C@]12C=CC(=O)C=C1CC[C@@H]1[C@@H]2[C@@H](O)C[C@@]2(C)[C@H]1C[C@H]1O[C@@H](C3CCCCC3)O[C@]12C(=O)CCl | Non-Toxic | Dose-Dependent Effect | 4.6 10^5No_unit |  |  | 
